Results on 4 compounds are retold here after PMC3787807 (Journal of Natural Products, 2013).

The structures appear in SMILES notation.

Assay [1] deals with TgACTI (T. gondii actin) (Toxoplasma gondii, UniProt P53476). Kind of assay: Ninety-degree light scattering of TgACTI polymerization. It is filed as biochemical. The following applies: 5 μM TgACTI in F-buffer, compounds at 0.25, 1 or 2 μM, 9000 s. An outline of the steps: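 Baculovirus-expressed N-His TgACTI was Ni-NTA purified, dialysed into G buffer (pH 8.0, 0.2 mM ATP) and spun at 100000g to remove aggregates. It was held at 5 μM in G buffer at 21 °C, with ex/em 310 nm. After a steady baseline, 10× F buffer (500 mM KCl, 20 mM MgCl2, 10 mM ATP) went in at 1/10 volume with compound or DMSO control. Scatter counted for 9000 s.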
Sequence of TgACTI (T. gondii actin) (P53476 whole entry): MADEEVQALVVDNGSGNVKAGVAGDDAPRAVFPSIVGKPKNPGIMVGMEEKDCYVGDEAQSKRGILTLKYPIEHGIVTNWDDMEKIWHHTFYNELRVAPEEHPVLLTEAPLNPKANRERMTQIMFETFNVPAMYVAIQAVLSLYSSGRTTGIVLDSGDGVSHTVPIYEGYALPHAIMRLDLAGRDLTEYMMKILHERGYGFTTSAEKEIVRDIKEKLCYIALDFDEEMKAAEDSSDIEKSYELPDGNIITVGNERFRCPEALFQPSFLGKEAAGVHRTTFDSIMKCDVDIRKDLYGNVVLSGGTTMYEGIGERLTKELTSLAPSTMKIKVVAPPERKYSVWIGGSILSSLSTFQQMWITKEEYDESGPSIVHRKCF

The subject of assay [2] is T. gondii. Kind of assay: Inhibition of T. gondii proliferation. Conditions: T. gondii growth on HFF monolayers. The assay is classed as cell-based, Toxoplasma gondii. A digest of the protocol: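 β-gal-expressing parasites preincubated 30 min with compound dilutions in DMEM/10% FBS/gentamicin with 0.2% DMSO, then seeded at 500/well onto confluent HFF. Compound kept continuously or washed out after 2 or 48 h. After 72 h at 37 °C, 5% CO2, cells lysed and given chlorophenol red-β-D-galactopyranoside substrate. A570 normalised to untreated. EC50 from variable-slope log(inhibitor)–response fits, three experiments (n = 4 replicates).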

For assay [3], the system named is human cells. The following applies: read-out: EC50, growth inhibition of human cells; cited from earlier work.

`C/C1=C\[C@H](C)C[C@H](C)OC(=O)C[C@H](c2ccc(O)cc2)NC(=O)[C@@H](Cc2c(Br)[nH]c3ccccc23)N(C)C(=O)[C@H](C)NC(=O)[C@@H](C)C1` [compound 1, Jasplakinolide, reference compound]: the “TgACTI polymerization (light scattering)” value in assay [1] is given as “promote actin polymerization”.

Turning to `CO[C@@H]1C(=O)O[C@H](C)[C@H](C)/C=C(\C)C[C@H](C)C(=O)N[C@@H](C)C(=O)N(C)[C@H](Cc2c[nH]c3ccccc23)C(=O)N[C@H]1c1ccc(C(N)=O)cc1` [2k], the “activity against the parasite (in words)” value in assay [2] is reported as “eliminated activity against the parasite”. In addition, the EC50 (as a rule, the concentration giving half of the maximal effect) in assay [3] was around 1.4 µM. With `CO[C@@H]1C(=O)O[C@H](C)[C@H](C)/C=C(\C)C[C@H](C)C(=O)N[C@@H](C)C(=O)N(C)[C@H](Cc2c[nH]c3ccccc23)C(=O)N[C@H]1c1ccc(O)cc1` [compound 2, chondramide A], the “TgACTI polymerization (light scattering)” value in assay [1] is “promote actin polymerization”. Same read-out and setting: in the case of `CO[C@@H]1C(=O)O[C@H](C)[C@H](C)/C=C(\C)C[C@H](C)C(=O)N[C@@H](C)C(=O)N(C)[C@H](Cc2c[nH]c3ccccc23)C(=O)N[C@H]1c1ccccc1` [2a, synthetic chondramide A] it was “promote actin polymerization”.
